Data on one compound can be found in ChEMBL document CHEMBL4304782, “Antioxidant, Anti-inflammatory, and Neuroprotective Effects of Novel Vinyl Sulfonate Compounds as Nrf2 Activator” (ACS Med Chem Lett, 2019).

Activity calls are given as the source filed them. The rule behind the calls is not given here.

Data set [1] relates to Mus musculus. The experiment in a line: Protection against MPTP-induced DAergic neurotoxicity in C57B/6 mouse model of Parkinson's disease assessed as restoration of TH-positive neurons cell density in SN at 20 mg/kg, po observed after 7 days by microscopic analysis. Format: functional, organism-based. The gist of the method: (§1)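 MPTP mouse model with 20 mg/kg oral dosing; striatal and substantia nigra sections collected 7 days later and stained for tyrosine hydroxylase; striatal TH density and nigral TH-positive neuron counts; mean ± SEM; one-way ANOVA with Tukey's test.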

Data set [2] concerns Mus musculus. The experiment in a line: Protection against MPTP-induced DAergic neurotoxicity in C57B/6 mouse model of Parkinson's disease assessed as restoration of TH-positive neurons cell density in striatum at 20 mg/kg, po observed after 7 days by microscopic analysis. Format: functional, organism-based. The gist of the method: as §1
A short description of data set [3]: Cytotoxicity against mouse BV2 cells assessed as cell viability at 10 uM incubated for 6 hrs by CCK-8 assay relative to control. Format: cell-based, BV-2. The settings on record: read-out: Activity. The gist of the method: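 BV-2 cells exposed to compound for 6 h, then viability measured; percent survival reported.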
The test system of data set [4] is Mus musculus. The experiment in a line: Anti-parkinson's activity in MPTP-induced C57Bl/6 mouse model of Parkinson's disease assessed as restoration of total time at 20 mg/kg, po administered for 3 consecutive days prior and subsequent to MPTP administration (four injections of MPTP, 2 h intervals, 20 mg/kg, i.p. injection by vertical grid test. Format: functional, organism-based. The gist of the method: (§2)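 Mice dosed 20 mg/kg p.o. (or vehicle) for 3 consecutive days before and after MPTP (four i.p. injections, 20 mg/kg, 2 h apart); vertical grid test (turning, descent, total time) and coat-hanger scoring; n = 10–12 per group; mean ± SEM; one-way ANOVA with Tukey's test.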

Data set [5] concerns BV-2. Kind of data set: Antiinflammatory activity in mouse BV2 cells assessed as reduction in LPS-induced COX2 level at 1 to 10 uM incubated for 6 hrs followed by LPS stimulation for 12 hrs by Western blot analysis. In kind it is functional, cell-based. The gist of the method:
(§3)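 BV-2 cells pretreated with compound 6 h, then stimulated with 1 μg/mL LPS for 12 h; protein and mRNA levels quantified relative to LPS-stimulated control; mean ± SD (n = 3); paired t test.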

Data set [6] concerns BV-2. Kind of data set: Antiinflammatory activity in mouse BV2 cells assessed as reduction in LPS-induced iNOS expression at 3 to 10 uM incubated for 6 hrs followed by LPS stimulation for 12 hrs by RT-qPCR analysis. Format: functional, cell-based. The gist of the method: as §3
In data set [7] the test system is Mus musculus. Kind of data set: Anti-parkinson's activity in MPTP-induced C57Bl/6 mouse model of Parkinson's disease assessed as restoration of descent time at 20 mg/kg, po administered for 3 consecutive days prior and subsequent to MPTP administration (four injections of MPTP, 2 h intervals, 20 mg/kg, i.p. injection by vertical grid test. In kind it is functional, organism-based. The gist of the method:
as §2

Data set [8] addresses T1, Nuclear factor erythroid 2-related factor 2 (Mus musculus) (UniProt Q60795).
T1 sequence (whole entry): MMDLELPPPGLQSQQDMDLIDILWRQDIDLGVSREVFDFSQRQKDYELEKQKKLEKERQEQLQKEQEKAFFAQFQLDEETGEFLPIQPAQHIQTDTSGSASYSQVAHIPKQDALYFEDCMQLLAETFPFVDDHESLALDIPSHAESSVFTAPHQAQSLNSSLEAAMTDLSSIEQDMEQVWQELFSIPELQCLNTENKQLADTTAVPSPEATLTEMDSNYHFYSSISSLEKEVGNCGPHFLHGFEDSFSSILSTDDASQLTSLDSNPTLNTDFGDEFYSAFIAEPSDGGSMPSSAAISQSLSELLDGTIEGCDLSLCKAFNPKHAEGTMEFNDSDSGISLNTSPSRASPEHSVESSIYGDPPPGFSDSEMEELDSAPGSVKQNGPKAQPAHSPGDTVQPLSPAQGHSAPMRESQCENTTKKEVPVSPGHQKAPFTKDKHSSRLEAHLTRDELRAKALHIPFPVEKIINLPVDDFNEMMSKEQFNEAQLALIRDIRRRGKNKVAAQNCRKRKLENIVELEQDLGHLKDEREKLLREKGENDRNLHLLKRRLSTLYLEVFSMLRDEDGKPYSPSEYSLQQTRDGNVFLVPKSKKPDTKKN
Kind of data set: Activation of Nrf2 in mouse BV-2 cells assessed as increase in GCLM level at 0.3 to 10 uM incubated for 12 hrs by Western blot analysis relative to control. In kind it is cell-based. The gist of the method: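 BV-2 cells treated for 12 h; HO-1, GCLM, GCLC protein by Western blot, normalized to β-actin; at least duplicate cultures, fold induction over untreated control ± SEM; paired t test.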

Data set [9] deals with Mus musculus. The experiment in a line: Protection against MPTP-induced DAergic neurotoxicity in C57BL/6 mouse model of Parkinson's disease assessed as reduction in SNpc microglial activation by measuring Iba1 fluorescent intensity at 20 mg/kg/day, administered for 7 consecutive days by TH/Iba1 double immunostaining-based assay. In kind it is functional, organism-based. The conditions noted are these: in the assay text read “administered for 3 consecutive days” for “administered for 7 consecutive days”. The gist of the method:
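Double immunofluorescence for TH and Iba-1 on coronal substantia nigra sections 10 days after i.p. MPTP; relative Iba-1 intensity compared, n = 9 per group; mean ± SEM; one-way ANOVA with Tukey's test.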

The target of data set [10] is T1, Nuclear factor erythroid 2-related factor 2 (Mus musculus). Kind of data set: Activation of Nrf2 in mouse BV-2 cells assessed as upregulation of GCLM mRNA expression at 1 to 10 uM incubated for 3 hrs by RT-qPCR analysis relative to control. Format: cell-based. The gist of the method: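 BV-2 cells exposed to a range of concentrations for 3 h; HO-1, GCLM and GCLC mRNA quantified by RT-qPCR, normalized to β-actin; at least duplicate cultures, fold of untreated control ± SEM; paired t test.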

Data set [11] has as its system BV-2. The experiment in a line: Antiinflammatory activity in mouse BV2 cells assessed as reduction in LPS-induced IL-6 production incubated for 24 hrs by ELISA. Format: functional, cell-based. The gist of the method: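 BV-2 cells given compound together with 1 μg/mL LPS for 24 h; mediator levels expressed relative to LPS-stimulated control ± SEM; at least duplicate cultures; paired t test.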

Data set [12] concerns BV-2. The experiment in a line: Antiinflammatory activity in mouse BV2 cells assessed as reduction in LPS-induced iNOS level at 1 to 10 uM incubated for 6 hrs followed by LPS stimulation for 12 hrs by Western blot analysis. In kind it is functional, cell-based. The gist of the method:
as §3

Turning to `COc1ccccc1OS(=O)(=O)/C=C/c1ccccc1Cl`, the outcome in [1], in data set [2], in data set [4], in data set [5], in data set [6] and in data set [7] was Active. The outcome in [9] and in data set [12] was Active. In addition, the viability at 6 h, 10 µM in [3] stood at 95.9%. The fold change (FC) came out at 5.6 in [8] and 5.3 in data set [10]. Moreover, the Activity result in [11] was “Dose-dependent effect”.
